Reference: ChEMBL document CHEMBL5137074 (J Med Chem, 2022)
pEC50, pIC50: −log10 of the molar value.

Columns and labels:
Wee1-like protein kinase = Wee1-like protein kinase (Homo sapiens, UniProt P30291); assay: Inhibition of WEE1 (unknown origin)
Ephrin type-B receptor 3 = target: T1, Ephrin type-B receptor 3 (Homo sapiens, UniProt P54753); assay: Inhibition of full length Nano-luc fused EPHB3 in human HEK-293T cells incubated for 2 hrs by cell based NanoBRET target engagement assay
T1 sequence (P54753 whole entry): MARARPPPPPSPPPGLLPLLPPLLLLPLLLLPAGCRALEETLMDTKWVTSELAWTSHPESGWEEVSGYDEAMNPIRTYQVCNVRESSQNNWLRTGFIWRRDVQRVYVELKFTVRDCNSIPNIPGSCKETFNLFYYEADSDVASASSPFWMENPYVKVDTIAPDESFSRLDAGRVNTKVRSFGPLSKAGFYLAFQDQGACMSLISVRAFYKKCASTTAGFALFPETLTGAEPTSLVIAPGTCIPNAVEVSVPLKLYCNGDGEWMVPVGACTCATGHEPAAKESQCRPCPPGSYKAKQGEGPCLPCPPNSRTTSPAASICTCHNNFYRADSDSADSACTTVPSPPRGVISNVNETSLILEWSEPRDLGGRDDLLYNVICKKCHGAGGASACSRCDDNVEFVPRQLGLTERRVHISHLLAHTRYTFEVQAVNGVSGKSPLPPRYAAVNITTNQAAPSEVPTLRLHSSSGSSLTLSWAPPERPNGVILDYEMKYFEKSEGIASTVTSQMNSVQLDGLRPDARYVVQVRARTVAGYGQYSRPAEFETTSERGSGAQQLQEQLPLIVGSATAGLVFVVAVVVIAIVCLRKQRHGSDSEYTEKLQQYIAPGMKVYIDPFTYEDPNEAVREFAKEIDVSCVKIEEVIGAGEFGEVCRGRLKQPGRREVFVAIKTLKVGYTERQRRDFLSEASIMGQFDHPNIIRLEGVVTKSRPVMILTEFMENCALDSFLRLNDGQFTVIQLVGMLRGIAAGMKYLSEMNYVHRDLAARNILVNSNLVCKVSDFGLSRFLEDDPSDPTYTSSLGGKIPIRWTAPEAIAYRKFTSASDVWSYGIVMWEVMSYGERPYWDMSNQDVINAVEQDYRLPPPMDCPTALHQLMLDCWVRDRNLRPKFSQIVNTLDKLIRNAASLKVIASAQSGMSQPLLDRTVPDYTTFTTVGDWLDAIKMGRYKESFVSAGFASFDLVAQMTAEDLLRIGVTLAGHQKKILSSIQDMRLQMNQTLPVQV
How it was run: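 HEK293T cells transiently transfected with the NanoLuc–kinase fusion vector plus carrier DNA and left overnight at 37 °C/5% CO2. Cells were resuspended in phenol red-free Opti-MEM at 17000 cells/well with the tracer. They were then exposed to compound for 2 h at 37 °C, and substrate/inhibitor mix was added. Acceptor (610 nm) and donor (450 nm) emissions were read.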

OVCAR-3 [1] = assay: Antitumor activity against human OVCAR-3 cells xenografted in SCID/Beige mouse assessed as time over EC90 concentration at 15 ppm incorporated with chow diet; type: functional
How it was run: (§1)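 OVCAR3-bearing SCID-beige mice were fed drug-formulated chow. Whole blood was sampled at 6:30am and 4:30pm on days 2, 5 and 22 and quantified by LC-MS/MS. Blood levels were converted to free plasma levels using blood/plasma ratio 1.2 and CD-1 plasma fu 0.185. […] Time over EC90 was referenced to the tumour pCDK1(Thr14) EC90.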

[2] = In vivo inhibition of PKMYT1 in SCID/Beige mouse xenografted with human OVCAR-3 cells assessed as inhibition of CDK1 phosphorylation measured upto 10 hrs post oral dose by ELISA method; type: functional
How it was run: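 OVCAR3 tumours were collected 2, 6 and 10 h after oral BID dosing (n=4/group/time point). They were homogenised in Tris lysis buffer with protease and phosphatase inhibitors. pCDK1(Thr14) was measured by sandwich ELISA with an anti-CDK1 capture antibody, an anti-CDK1-pT14 detector and an anti-rabbit HRP secondary, read at 450 nm. Signal was expressed relative to vehicle, and the free-plasma EC50 was derived by non-linear dose-response fitting.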

[3] = target: Voltage-gated inwardly rectifying potassium channel KCNH2 (Homo sapiens, UniProt Q12809); assay: Inhibition of human ERG by patch-clamp assay; type: toxicity
[4] = Toxicity in SCID/Beige mouse xenografted with OVCAR-3 cells assessed as reduction in food consumption at 15 to 300 ppm incorporated with chow diet measured upto 21 days; type: cell-based; conditions: in vivo, po, 504 h, dose 15-300 ppm, time < 21 day
How it was run: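 The drug was dissolved in acetone and mixed into rodent meal at 300 ppm, then diluted with untreated feed to lower levels. Xenografted SCID-beige mice were acclimatised to blank chow, then fed 15, 50 or 300 ppm chow for 21 days. The two-day mean chow consumption was compared with mice on blank chow.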

Cytochrome P450 2D6 = Cytochrome P450 2D6 (Homo sapiens, UniProt P10635); assay: Inhibition of CYP2D6 (unknown origin)
[5] = Unbound Cmax in SCID/Beige mouse xenografted with OVCAR-3 cells at 50 ppm incorporated with chow diet; type: ADME; conditions: po; how it was run: as §1
[6] = Oral bioavailability in CD-1 mouse at 2.5 to 5 mg/kg measured upto 24 hrs by HPLC-LCMS analysis; type: ADME, organism-based; conditions: in vivo, dose 2.5-5 mg/kg
How it was run: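 Female CD1 mice (20–30 g) dosed IV at 1 mg/kg as a solution. Oral dosing at 2.5 or 5 mg/kg as a suspension in 0.5% methyl cellulose. […] Non-compartmental analysis.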

[7] = Metabolic stability in human hepatocytes assessed as intrinsic clearance measured per 10^6 cells
[8] = Toxicity in SCID/Beige mouse xenografted with OVCAR-3 cells assessed as change in body weight at 300 ppm measured upto 21 days; type: cell-based; conditions: in vivo, 504 h, time < 21 day
How it was run: (§2)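 OVCAR3 flank xenografts in female SCID-beige mice (n=8) given drug-formulated chow for 21 days after blank-chow acclimatization. Individual body weight change relative to day 0 = (BWlast−BWday0)/BWday0 ×100. Food consumption was also monitored as two-day mean chow intake.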

Cytochrome P450 2C9 = Cytochrome P450 2C9 (Homo sapiens, UniProt P11712); assay: Inhibition of CYP2C9 (unknown origin)
[9] = Oral bioavailability in Cynomolgous monkey at 1 mg/kg measured upto 24 hrs by reversed phase LCMS analysis; type: ADME, organism-based, Macaca fascicularis; conditions: cynomolgus monkey, in vivo
[10] = Stability in SCID/Beige mouse plasma assessed as unbound compound at 50 to 300 ppm simulated dose incorporated with chow diet measured on 22 day; type: ADME; conditions: in vivo, po, dose 50-300 ppm; how it was run: as §1
[11] = Apparent permeability across apical to basolateral side in human Caco-2 cells
[12] = rat, in vivo, po, 5 mg/kg, 24 h
Cytochrome P450 3A4 [13] = target: T2, Cytochrome P450 3A4 (Homo sapiens, UniProt P08684); assay: Induction of CYP3A4 in human hepatocytes at 3 uM relative to rifampicin; type: ADME, cell-based, Hepatocyte
How it was run: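 Single-donor human hepatocytes exposed at 3 μM. CYP3A4 induction expressed as % of the 10 μM rifampicin positive control.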

[14] = Toxicity in SCID/Beige mouse xenografted with OVCAR-3 cells assessed as tolerated dose at 300 ppm measured upto 21 days; type: cell-based; conditions: in vivo, 504 h, time < 21 day; how it was run: as §2
OVCAR-3 [15] = assay: Antitumor activity against human OVCAR-3 cells xenografted in SCID/Beige mouse assessed as reduction in tumor growth measured upto 20 days by digital caliper method; type: functional, cell-based; conditions: dose 15-300 ppm, time <= 21.0 day, DDE = dose-dependent effect, in the assay text read “upto 21 days” for “upto 20 days”
How it was run: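 Female SCID-beige mice (5–7 weeks) were implanted in the right flank with 5×10^6 OVCAR3 cells in 1:1 matrigel:media. At 100–150 mm3 they were randomised (n=8/group) and acclimatised to blank chow for 3–5 days. They then received drug-formulated chow at 15, 50 or 300 ppm for 21 days. Tumours were measured by caliper, with volume = 0.52×L×W2. TGI was calculated from group means at day 0 and the last day versus vehicle.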

[16] = rat, in vivo, iv, 1 mg/kg, 24 h
[17] = Plasma protein binding in rat at 1 uM
[18] = target: T3, Membrane-associated tyrosine- and threonine-specific cdc2-inhibitory kinase (Homo sapiens, UniProt Q99640)
T3 sequence (Q99640 whole entry): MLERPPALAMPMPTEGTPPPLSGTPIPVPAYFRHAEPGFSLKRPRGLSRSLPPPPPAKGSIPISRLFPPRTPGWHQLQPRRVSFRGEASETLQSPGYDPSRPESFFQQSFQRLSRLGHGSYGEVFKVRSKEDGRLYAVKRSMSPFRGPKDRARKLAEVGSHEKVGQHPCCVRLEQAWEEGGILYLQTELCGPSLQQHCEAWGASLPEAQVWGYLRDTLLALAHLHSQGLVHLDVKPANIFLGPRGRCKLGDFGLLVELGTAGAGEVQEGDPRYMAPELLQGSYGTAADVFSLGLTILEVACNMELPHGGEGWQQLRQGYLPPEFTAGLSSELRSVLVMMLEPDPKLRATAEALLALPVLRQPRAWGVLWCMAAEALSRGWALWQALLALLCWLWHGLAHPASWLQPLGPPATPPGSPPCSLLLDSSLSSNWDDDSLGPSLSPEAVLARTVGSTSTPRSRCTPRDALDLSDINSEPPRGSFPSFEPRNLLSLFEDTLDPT

Cytochrome P450 3A4 [19] = target: T2, Cytochrome P450 3A4; assay: Inhibition of CYP3A4 (unknown origin)
[20] = Plasma protein binding in human at 1 uM; type: ADME, cell-free
How it was run: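 Plasma protein binding measured at 1 μM compound in human plasma, with rat plasma run alongside.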

[21] = Oral bioavailability in Beagle dog at 1 mg/kg measured upto 24 hrs by reversed phase LCMS analysis; type: ADME, organism-based, Canis lupus familiaris; conditions: in vivo

Sequence of Wee1-like protein kinase (P30291 whole entry, the tested form may be a part): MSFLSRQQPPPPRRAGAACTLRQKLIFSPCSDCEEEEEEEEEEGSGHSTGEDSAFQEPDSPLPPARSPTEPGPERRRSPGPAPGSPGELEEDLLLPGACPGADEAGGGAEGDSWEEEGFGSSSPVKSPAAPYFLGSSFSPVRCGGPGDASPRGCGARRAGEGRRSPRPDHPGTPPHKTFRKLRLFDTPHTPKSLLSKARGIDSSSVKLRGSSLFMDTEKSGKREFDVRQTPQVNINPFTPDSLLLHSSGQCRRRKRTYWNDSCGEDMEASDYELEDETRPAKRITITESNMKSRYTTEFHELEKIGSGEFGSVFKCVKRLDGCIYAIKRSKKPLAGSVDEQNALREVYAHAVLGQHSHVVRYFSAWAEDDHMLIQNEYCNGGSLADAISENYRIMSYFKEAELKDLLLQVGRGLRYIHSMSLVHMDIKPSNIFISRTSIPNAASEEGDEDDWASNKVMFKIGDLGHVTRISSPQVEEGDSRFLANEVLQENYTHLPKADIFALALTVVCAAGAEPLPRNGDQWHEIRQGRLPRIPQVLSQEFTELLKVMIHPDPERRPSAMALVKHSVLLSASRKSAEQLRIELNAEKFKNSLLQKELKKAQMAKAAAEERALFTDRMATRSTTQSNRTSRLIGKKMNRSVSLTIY
Sequence of Cytochrome P450 2D6 (P10635 whole entry): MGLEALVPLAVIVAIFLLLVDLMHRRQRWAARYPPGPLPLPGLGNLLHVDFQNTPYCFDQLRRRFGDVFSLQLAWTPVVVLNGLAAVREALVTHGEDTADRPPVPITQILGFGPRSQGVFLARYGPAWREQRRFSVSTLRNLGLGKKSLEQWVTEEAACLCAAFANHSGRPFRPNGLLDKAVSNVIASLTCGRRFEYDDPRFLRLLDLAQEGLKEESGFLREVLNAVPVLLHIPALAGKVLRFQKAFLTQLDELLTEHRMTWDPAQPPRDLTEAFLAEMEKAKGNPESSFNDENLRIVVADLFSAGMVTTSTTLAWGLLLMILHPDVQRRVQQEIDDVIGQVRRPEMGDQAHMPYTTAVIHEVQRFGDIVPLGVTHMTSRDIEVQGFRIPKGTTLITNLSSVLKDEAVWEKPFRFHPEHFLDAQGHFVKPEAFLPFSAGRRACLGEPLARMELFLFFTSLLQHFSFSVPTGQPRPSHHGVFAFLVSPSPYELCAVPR
T2 sequence (P08684 whole entry): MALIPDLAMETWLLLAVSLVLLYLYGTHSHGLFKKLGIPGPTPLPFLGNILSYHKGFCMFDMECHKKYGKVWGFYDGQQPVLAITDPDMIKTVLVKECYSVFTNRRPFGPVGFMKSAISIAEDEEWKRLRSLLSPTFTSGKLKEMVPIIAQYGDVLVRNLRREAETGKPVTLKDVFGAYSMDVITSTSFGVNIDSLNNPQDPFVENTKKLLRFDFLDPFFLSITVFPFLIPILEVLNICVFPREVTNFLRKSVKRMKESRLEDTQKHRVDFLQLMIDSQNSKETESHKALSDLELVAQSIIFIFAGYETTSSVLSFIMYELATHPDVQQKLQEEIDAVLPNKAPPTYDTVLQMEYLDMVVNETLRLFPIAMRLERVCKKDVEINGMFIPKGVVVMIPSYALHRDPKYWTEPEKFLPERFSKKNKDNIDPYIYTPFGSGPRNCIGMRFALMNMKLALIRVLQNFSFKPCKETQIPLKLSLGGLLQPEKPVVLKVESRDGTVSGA
Sequence of Cytochrome P450 2C9 (P11712 whole entry): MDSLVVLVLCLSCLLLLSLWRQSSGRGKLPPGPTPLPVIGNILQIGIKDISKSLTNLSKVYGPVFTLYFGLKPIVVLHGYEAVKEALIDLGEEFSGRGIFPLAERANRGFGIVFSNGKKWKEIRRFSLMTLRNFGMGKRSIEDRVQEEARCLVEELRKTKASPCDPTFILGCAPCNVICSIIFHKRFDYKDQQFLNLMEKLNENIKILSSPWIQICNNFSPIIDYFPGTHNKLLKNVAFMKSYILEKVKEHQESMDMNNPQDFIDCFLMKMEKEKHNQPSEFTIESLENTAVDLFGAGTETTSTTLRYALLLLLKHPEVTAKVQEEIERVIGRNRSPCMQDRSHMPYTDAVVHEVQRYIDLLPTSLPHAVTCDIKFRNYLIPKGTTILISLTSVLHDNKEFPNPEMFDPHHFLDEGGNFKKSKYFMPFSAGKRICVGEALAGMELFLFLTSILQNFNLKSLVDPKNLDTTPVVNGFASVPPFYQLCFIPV
Sequence of Voltage-gated inwardly rectifying potassium channel KCNH2 (Q12809 whole entry): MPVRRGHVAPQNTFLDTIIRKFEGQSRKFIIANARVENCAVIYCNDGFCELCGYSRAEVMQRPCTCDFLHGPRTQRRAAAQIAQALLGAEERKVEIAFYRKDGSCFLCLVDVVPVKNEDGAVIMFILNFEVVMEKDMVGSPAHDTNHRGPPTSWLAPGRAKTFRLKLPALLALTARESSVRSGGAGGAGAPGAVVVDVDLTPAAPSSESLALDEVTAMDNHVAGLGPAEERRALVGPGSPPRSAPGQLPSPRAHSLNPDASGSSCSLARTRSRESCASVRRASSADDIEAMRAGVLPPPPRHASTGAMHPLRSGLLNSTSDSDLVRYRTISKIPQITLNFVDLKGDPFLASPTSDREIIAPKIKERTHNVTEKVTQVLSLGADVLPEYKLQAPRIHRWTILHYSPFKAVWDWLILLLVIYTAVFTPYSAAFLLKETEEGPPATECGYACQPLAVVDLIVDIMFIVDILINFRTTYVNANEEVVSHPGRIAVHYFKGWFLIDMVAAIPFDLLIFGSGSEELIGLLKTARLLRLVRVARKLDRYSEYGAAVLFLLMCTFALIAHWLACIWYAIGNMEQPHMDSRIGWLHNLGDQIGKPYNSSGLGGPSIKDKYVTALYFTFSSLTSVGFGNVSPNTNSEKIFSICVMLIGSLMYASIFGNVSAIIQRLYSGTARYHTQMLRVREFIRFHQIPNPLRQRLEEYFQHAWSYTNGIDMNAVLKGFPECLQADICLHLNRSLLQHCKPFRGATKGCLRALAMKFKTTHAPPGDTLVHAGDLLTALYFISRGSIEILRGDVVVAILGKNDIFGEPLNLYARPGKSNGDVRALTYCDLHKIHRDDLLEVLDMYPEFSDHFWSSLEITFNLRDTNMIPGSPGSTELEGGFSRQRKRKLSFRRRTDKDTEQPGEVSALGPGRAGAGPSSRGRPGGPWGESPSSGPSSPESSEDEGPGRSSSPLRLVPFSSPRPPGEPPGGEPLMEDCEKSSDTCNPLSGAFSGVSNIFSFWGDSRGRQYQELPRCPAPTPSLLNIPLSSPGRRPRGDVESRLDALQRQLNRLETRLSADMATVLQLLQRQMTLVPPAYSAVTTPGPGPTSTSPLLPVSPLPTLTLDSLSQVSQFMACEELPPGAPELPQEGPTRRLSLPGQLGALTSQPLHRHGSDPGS

Cc1ccc(O)cc1-n1c(N)c(C(N)=O)c2nc3ccccc3nc21
pIC50 (Wee1-like protein kinase): 5.43
pIC50 (Ephrin type-B receptor 3): 8.15

NC(=O)c1c(N)n(-c2cccc3[nH]ncc23)c2nc3ccccc3nc12
pIC50 (Wee1-like protein kinase): 5.28

Cc1cc2c(C(N)=O)c(N)n(-c3c(C)ccc(O)c3C)c2nc1C [LUNRESERTIB]
Time (OVCAR-3 [1]): 0 h
pEC50 ([2]; Homo sapiens, OVCAR-3, 10 h): 9.70
EC90 ([2]; route po, time <= 10 hrs): 0.011 µM
pIC50 [3]: < 4.00
Activity [4]: Non-Toxic
pIC50 (Cytochrome P450 2D6): < 4.52
fCmax [5]: 15.5 nM
F [6]: 37%
CLH [7]: 3.2 µL/min
Activity [8]: Non-Toxic
pIC50 (Cytochrome P450 2C9): < 4.52
F [9]: 29%
Stability [10]: Stable
Papp [11]: 15.2 10^-6 cm/s
F ([12]; Sprague-Dawley): 48%
Activity (Cytochrome P450 3A4 [13]): 12.5%
Activity [14]: Non-Toxic
Activity (OVCAR-3 [15]): Dde

Cc1cnc2c(c1)c(C(N)=O)c(N)n2-c1c(C)ccc(O)c1C
CL free [16]: 4.56 L/h/kg
PPB [17]: 73.8%
F [12]: 62%

NC(=O)c1c(N)n(-c2cccc(O)c2)c2nc3ccccc3nc12
pIC50 (Wee1-like protein kinase): 4.71

Cc1ccc(O)c(C)c1-n1c(N)c(C(N)=O)c2nc3cccc(-c4ccnn4C)c3nc21
pIC50 [18]: > 8.52

Cc1ccc2[nH]ncc2c1-n1c(N)c(C(N)=O)c2nc3ccccc3nc21
pIC50 (Wee1-like protein kinase): 5.49

NC(=O)c1c(N)n(-c2c(Cl)ccc(O)c2Cl)c2nc3ccccc3nc12
pIC50 (Wee1-like protein kinase): 6.66

Cc1ccc(O)c(C)c1-n1c(N)c(C(N)=O)c2nccnc21
CL free [16]: 4.86 L/h/kg
PPB [17]: 81%
pIC50 (Cytochrome P450 2D6): < 4.52
CLH [7]: < 3 µL/min
pIC50 (Cytochrome P450 2C9): < 4.52
Papp [11]: 19 10^-6 cm/s
pIC50 (Cytochrome P450 3A4 [19]): < 4.52
F [12]: 56%

Cc1ccc(O)c(C)c1-n1c(N)c(C(N)=O)c2cc(Cl)cnc21
CL free [16]: 12.9 L/h/kg
PPB [17]: 88.1%
pIC50 (Cytochrome P450 2D6): < 4.52
PPB [20]: 89.6%
F [21]: 33%
F [6]: 21%
hepatocyte CLint [7]: 4.5 µL/min/1e6 cells
pIC50 (Cytochrome P450 2C9): 4.59
F [9]: 32%
Papp [11]: 18.3 10^-6 cm/s
pIC50 (Cytochrome P450 3A4 [19]): < 4.52
F [12]: 37%
Activity (Cytochrome P450 3A4 [13]): 26.7%

Cc1ccc(O)c(C)c1-n1c(N)c(C(N)=O)c2nc3cccc(Br)c3nc21
pIC50 [18]: > 8.52

NC(=O)c1c(N)n(-c2cccc3[nH]nnc23)c2nc3ccccc3nc12
pIC50 [18]: < 4.70

Cc1ccc(O)c(Cl)c1-n1c(N)c(C(N)=O)c2nc3ccccc3nc21
pIC50 (Wee1-like protein kinase): 6.03
pIC50 (Ephrin type-B receptor 3): 8.15

Cc1c(O)ccc(Cl)c1-n1c(N)c(C(N)=O)c2nc3ccccc3nc21
pIC50 (Wee1-like protein kinase): 6.64
